Screening results from PubChem.
XiGFP reactiv: reactivates the inactive X chromosome in mouse fibroblasts | XiGFP mouse fibroblasts, % GFP-positive cells imaging, 3 d; cells co-treated with 5-aza-dC sensitizer; scaled so ellipticine positive control = 100% | activation, % at 7.58 µM | actives 0.055% (n = 360,000) | AID 743238;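 active = mean normalized replicate activation at least 10% and every replicate at or above 10%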;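 also: 0% = median of on-plate neutral control wells and 100% = ellipticine 6 µM median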
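Material: XiGFP fibroblasts, SV40-immortalized. Buffer or medium: DMEM plus 5-aza-dC sensitizer. Compound: single concentration per compound, delivered by pin transfer. Times: 3 days compound exposure. Controls: ellipticine 6 µM.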
TWEAK-Fn14 inh: inhibitors of TWEAK-Fn14 interaction signaling | TWEAK-stimulated Fn14 reporter cells, luciferase luminescence, 8 h | AID 1159606 | inhibition, % at 10 µM | actives 2% (n = 360,000); in the data active = inhibition above about 50%
TROY NFkB inh: blocks TROY-dependent signaling in reporter cells | Q293 LMP1-TROYcd NF-kB luciferase reporter, 4 h | AID 1347056 | actives 0.98% (n = 360,000) | inhibition, % at 10 µM;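 active = compounds whose plate-normalised and pattern-corrected inhibition of the luciferase reporter signal at the single screening dose is 50% or more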
CaV13 ICDI inh: Disruptors of the CACNA1D IQ motif to Ca2+-dependent inactivation inhibitor domain association, primary screening, Förster resonance energy transfer in intact living …. HEK cells, CFP/YFP FRET ICDI-IQ, plate reader, 10 min; percent FRET-ratio fall versus neutral wells. inhibition, % at 12.3 µM. actives 0.098% (n = 340,000). AID 743397;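 active = mean replicate inhibition of at least 30% and at least 1% of replicates passing that level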;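 also: 0% = median of the neutral control wells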
LGR2 antag: inhibitors of bursicon-induced Drosophila LGR2 receptor cAMP signaling; AID 720647; HEK293 LGR2, CRE-luciferase, bursicon-stimulated, 4 h; inhibition, % at 9.99 µM; actives 0.35% (n = 380,000);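 active = drop in luminescence signal, shown as inhibition above about 50% in the replicate tests, limit read from the data, passing the limit was not always enough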;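 also: agonist challenge used bursicon conditioned medium at about half maximal strength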
Numbers without * were called inactive; . = no result given; + = active, no number. A selection: hits, their analogues and other compounds. The true share with any hit is near 2%.

SMILES	XiGFP reactiv	TWEAK-Fn14 inh	TROY NFkB inh	CaV13 ICDI inh	LGR2 antag
CC(C)NC(=O)N(C)C[C@@H]1Oc2ccc(NC(=O)Cc3cn(C)c4ccccc34)cc2CC(=O)N([C@H](C)CO)C[C@H]1C	-0.1	.	.	.	4.3
Cc1cccc(Nc2nc(N)c([N+](=O)[O-])c(N3CCCC(C)C3)n2)c1 (configuration not stated)	0.1	64.1*	36.0	-5.3	4.4
Cc1ccc(S(=O)(=O)Nc2ccc3c(c2)C(=O)N([C@H](C)CO)C[C@H](C)[C@@H](CN(C)Cc2ccncc2)O3)cc1	0.1	.	.	.	-7.1
S=C(NCC1CCCO1)N1CCN(Cc2ccccc2Cl)CC1 (configuration not stated)	-0.2	-7.8	12.9	+	-16.5
CC(C)(C)c1ccc(C(=O)n2cnc3ccccc32)cc1	0.0	77.6*	63.7*	-21.8	-1.1
O=C(OCCN1C(=O)c2ccccc2C1=O)c1cc(S(=O)(=O)N2CCOCC2)ccc1Cl	.	26.3	-8.7	-3.2	-24.4
CCC(=O)Nc1ccc2c(c1)C(=O)N(C)C[C@H](OC)[C@@H](C)CN(C(=O)COC)[C@H](C)CO2	-0.5	.	.	.	10.6
Cc1ccc(Cl)cc1N1CCN(C(=O)CN(C2CCCCC2)S(C)(=O)=O)CC1	.	27.1	21.3	-5.8	.
Cc1c(C(C)(C)C)sc(=NC(=O)c2ccccc2O)n1C	0.1	46.8	55.7*	-3.2	-87.5
O=C(Nc1cnn(C23CC4CC(CC(C4)C2)C3)c1)c1cnn2c(C(F)(F)F)cc(-c3ccco3)nc12	.	95.7*	81.4*	-7.4	79.0*
CCC(=O)Nc1ccc2c(c1)OC[C@@H](C)N(C(=O)C1CC1)C[C@@H](C)[C@H](OC)CN(C)C2=O	-0.3	.	.	.	-1.8
O=C(NC(=S)Nc1cc(C(F)(F)F)ccc1Cl)c1ccccc1	.	-15.9	-55.3	.	.
Cc1ccc(Nc2nc(CSc3nnc(-c4ccc(F)cc4)n3C)cs2)cc1	0.3	64.0*	59.4*	-6.2	-47.9
CCCNC(=O)N1[C@H](CO)[C@@H](c2ccccc2)C12CN(C(=O)C1CCCCC1)C2	0.0	.	.	.	3.0
C[C@H](CO)N1C[C@H](C)[C@@H](CN(C)Cc2cccnc2)Oc2ncc(-c3ccccc3)cc2C1=O	-1.2	.	.	.	-7.3
Cc1ccc(-c2csc3ncnc(SCC(=O)c4ccc5c(c4)OCCO5)c23)cc1	.	32.9	-1.7	-7.7	.
O=C(NCC[C@H]1CC[C@H](NC(=O)Nc2cc(F)ccc2F)[C@H](CO)O1)Nc1ccc(Cl)cc1	0.0	.	.	.	-7.3
COc1ccc(/C=C2\CC/C(=C\c3ccc(OC)c(OC)c3)C2=O)cc1OC	0.0	55.6*	22.0	-3.2	-4.1
Cc1nc(-c2ccc(C(=O)Nc3ccccc3F)cc2)cs1	0.5	90.1*	65.8*	4.4	83.2*
Cc1sc(NC(=O)c2ccco2)c(C(c2ccncc2)N2CCOCC2)c1C (configuration not stated)	.	-21.8	0.2	-3.8	.
C[C@H](CO)N1C[C@H](C)[C@H](CN(C)C(=O)Nc2cc(F)ccc2F)Oc2cc(C#CC3CC3)ccc2S1(=O)=O	-0.9	.	.	.	-8.6
O=C(Nc1nc(-c2ccccc2)c(-c2ccccc2)s1)c1ccc(S(=O)(=O)N2CCCCC2)cc1	0.5	-20.5	-9.3	-3.9	-1.1
C[C@H](CO)N1C[C@H](C)[C@H](CN(C)C(=O)c2ccncc2)Oc2ncc(C#C[C@@H](C)O)cc2C1=O	0.9	.	.	.	4.6
C[C@@H]1CN([C@@H](C)CO)C(=O)c2cccc(NC(=O)C3CCCCC3)c2O[C@@H]1CN(C)C(=O)Nc1ccc(F)cc1	-0.2	.	.	.	13.3
Cc1cc(C(=O)CSc2ccc(Cl)cc2)cc(C)c1OC(=S)N(C)C	.	43.9	79.9*	-5.0	.
SMILES	XiGFP reactiv	TWEAK-Fn14 inh	TROY NFkB inh	CaV13 ICDI inh	LGR2 antag
CN1C(=O)c2cc(NC(=O)Nc3ccc(Cl)cc3)ccc2OC[C@H]2O[C@@H](CC(=O)NCCN3CCCCC3)CC[C@@H]21	0.0	.	.	.	-11.7
O=C(O)c1ccc(NNC(=S)Nc2cc(C(F)(F)F)ccc2Cl)cc1	.	68.6*	47.1	-2.8	-15.2
N#C[C@H]1[C@@H](c2ccc(-c3cccc(F)c3)cc2)[C@@H](CO)N1C(=O)NC1CCCCC1	0.0	.	.	.	32.6
CC(C)C(=O)NC(c1cccc([N+](=O)[O-])c1)c1c(O)ccc2ccccc12 (configuration not stated)	0.0	-7.4	51.3*	-4.8	-18.4
O=C(OCC(=O)N1CCCC1=O)c1nc(Cl)c(Cl)c(Cl)c1Cl	0.5	90.8*	55.9*	.	-12.6
CC(=O)Nc1ccc(SCC(=O)c2cc(C)n(-c3ccccc3)c2C)cc1	0.0	72.7*	44.2	-2.5	8.5
